# Results from ChEMBL document CHEMBL1149250, “Optimization of protein kinase CK2 inhibitors derived from 4,5,6,7-tetrabromobenzimidazole” (J Med Chem, 2004).
# Active and inactive are the calls of the source. The rule behind the calls is not given here.
# What was measured:
# Casein kinase II = Casein kinase II (Homo sapiens, UniProt P19784+P67870+P68400); test: Inhibition of CK2; format: protein-complex assay
# Jurkat [1] = test: Inhibition of cell viability in Jurkat T cells after 24 hrs by MTT method; format: functional, cell-based; conditions: Homo sapiens
# Summary of the method: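 Human Jurkat T-leukemia cells, grown in RPMI-1640 with 10% FCS, were resuspended at 10⁶ cells/mL in medium with 1% FCS. They were exposed to increasing compound concentrations for 24 h at 37 °C. Controls received DMSO (0.5% v/v), set as 100% viability. Viability was read by MTT. Values are means ± SEM of three separate experiments; DC50 was taken as the concentration halving viability.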
# Jurkat [2] = test: Induction of mitochondrial depolarization in Jurkat T cells up to 10 uM; format: functional, cell-based; conditions: Homo sapiens
# [3] = target: T1, Dual specificity tyrosine-phosphorylation-regulated kinase 1A (Homo sapiens, UniProt Q13627); test: Inhibition of DYRK1A
# [4] = target: T2, Dual specificity mitogen-activated protein kinase kinase 1 (Homo sapiens, UniProt Q02750); test: Inhibition of MKK1
# T2 sequence (Q02750 whole entry): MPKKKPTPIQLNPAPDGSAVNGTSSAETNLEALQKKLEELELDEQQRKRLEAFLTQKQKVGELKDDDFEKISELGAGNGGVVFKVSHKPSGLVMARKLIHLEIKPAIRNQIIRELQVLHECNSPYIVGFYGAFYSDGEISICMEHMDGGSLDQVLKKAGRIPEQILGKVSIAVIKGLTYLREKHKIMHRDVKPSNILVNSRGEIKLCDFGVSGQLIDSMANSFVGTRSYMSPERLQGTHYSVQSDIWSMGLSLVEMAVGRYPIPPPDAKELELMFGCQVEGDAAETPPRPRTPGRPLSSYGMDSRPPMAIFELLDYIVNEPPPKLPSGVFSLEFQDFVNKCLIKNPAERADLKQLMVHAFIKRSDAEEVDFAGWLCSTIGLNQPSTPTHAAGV
# [5] = target: T3, Ribosomal protein S6 kinase alpha-1 (Homo sapiens, UniProt Q15418); test: Inhibition of MAPKAPK1a
# T3 sequence (Q15418 whole entry): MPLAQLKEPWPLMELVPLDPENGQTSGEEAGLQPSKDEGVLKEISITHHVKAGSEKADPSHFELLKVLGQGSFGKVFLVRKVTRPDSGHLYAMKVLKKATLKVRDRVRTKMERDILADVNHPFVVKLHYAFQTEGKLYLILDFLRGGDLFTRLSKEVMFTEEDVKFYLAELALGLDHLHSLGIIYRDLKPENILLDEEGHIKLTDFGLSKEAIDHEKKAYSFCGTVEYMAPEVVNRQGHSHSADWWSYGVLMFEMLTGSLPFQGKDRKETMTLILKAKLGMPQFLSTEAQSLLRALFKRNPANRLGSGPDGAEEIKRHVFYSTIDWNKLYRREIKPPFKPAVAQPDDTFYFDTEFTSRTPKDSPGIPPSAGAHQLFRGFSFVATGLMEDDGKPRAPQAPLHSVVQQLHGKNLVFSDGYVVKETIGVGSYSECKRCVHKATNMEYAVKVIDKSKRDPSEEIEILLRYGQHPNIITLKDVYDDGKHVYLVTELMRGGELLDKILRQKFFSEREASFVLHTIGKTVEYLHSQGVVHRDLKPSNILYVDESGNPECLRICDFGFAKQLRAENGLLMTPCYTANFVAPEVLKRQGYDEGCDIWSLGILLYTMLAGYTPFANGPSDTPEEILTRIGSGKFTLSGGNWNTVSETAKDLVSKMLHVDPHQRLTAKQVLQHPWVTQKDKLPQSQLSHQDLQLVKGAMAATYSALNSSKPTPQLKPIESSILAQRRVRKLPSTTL
# [6] = target: Serine/threonine-protein kinase Sgk1 (Homo sapiens, UniProt O00141); test: Inhibition of SGK
# Sequence of Serine/threonine-protein kinase Sgk1 (O00141 whole entry): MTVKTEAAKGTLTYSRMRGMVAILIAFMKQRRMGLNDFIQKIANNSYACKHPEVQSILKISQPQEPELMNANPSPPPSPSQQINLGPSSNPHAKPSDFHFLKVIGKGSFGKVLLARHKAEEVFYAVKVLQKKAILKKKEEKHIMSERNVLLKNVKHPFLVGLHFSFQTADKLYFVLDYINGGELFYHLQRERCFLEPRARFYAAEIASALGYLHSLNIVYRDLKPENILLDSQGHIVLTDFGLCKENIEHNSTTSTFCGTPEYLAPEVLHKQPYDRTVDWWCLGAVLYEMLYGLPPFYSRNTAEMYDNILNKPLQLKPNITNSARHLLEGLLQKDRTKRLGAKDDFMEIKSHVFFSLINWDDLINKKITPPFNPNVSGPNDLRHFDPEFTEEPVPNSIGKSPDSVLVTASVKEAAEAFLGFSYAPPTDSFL
# [7] = target: Cyclin-dependent kinase 2/cyclin A (Homo sapiens, UniProt P24941); test: Inhibition of CDK2/Cyclin A; format: protein-complex assay
# Jurkat [8] = test: Induction of caspase activation assessed as PARP cleavage in Jurkat T cells; format: functional, cell-based; conditions: Homo sapiens
# Summary of the method: (§1)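 Jurkat T cells suspended at 10⁶ cells/mL in RPMI-1640 with 1% fetal calf serum, treated 14 h at 37 °C with 5 or 10 μM compound; untreated cells as control, 50 ng/mL anti-Fas as apoptotic control. Cells lysed in hypo-osmotic buffer; caspase activation read by Western blot as degradation of HS1 (full length and major fragment) and PARP.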
# Jurkat [9] = test: Induction of caspase activation assessed as HS1 protein cleavage in Jurkat T cells; format: functional, cell-based; conditions: Homo sapiens; summary of the method: as §1
# [10] = target: Casein kinase I (Homo sapiens) (UniProt Q9HCP0+P78368+P48730+P49674+P48729); test: Residual activity of CK1 at 10 uM relative to control
# [11] = target: Tyrosine-protein kinase Lyn (Homo sapiens) (UniProt P07948); test: Residual activity of Lyn at 10 uM relative to control
# [12] = target: Tyrosine-protein kinase SYK (Rattus norvegicus) (UniProt Q64725); test: Residual activity of Syk at 10 uM relative to control
# [13] = target: Ribosomal protein S6 kinase alpha-5 (Homo sapiens) (UniProt O75582); test: Residual activity of MSK1 at 10 uM relative to control
# [14] = target: MAP kinase-activated protein kinase 5 (Homo sapiens) (UniProt Q8IW41); test: Residual activity of PRAK at 10 uM relative to control
# Sequence of MAP kinase-activated protein kinase 5 (Homo sapiens) (Q8IW41 whole entry): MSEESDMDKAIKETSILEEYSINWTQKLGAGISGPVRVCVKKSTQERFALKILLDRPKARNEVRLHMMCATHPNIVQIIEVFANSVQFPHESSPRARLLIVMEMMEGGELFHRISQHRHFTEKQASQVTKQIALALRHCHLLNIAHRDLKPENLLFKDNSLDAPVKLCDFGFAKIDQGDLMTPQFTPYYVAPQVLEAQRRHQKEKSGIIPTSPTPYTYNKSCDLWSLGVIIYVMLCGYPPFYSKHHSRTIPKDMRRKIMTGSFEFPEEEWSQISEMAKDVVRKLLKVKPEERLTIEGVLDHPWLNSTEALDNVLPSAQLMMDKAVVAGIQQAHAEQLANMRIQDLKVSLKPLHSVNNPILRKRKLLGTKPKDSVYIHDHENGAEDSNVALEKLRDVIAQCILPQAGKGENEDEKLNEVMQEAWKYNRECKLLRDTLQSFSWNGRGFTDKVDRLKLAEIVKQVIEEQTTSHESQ
# [15] = target: Ribosomal protein S6 kinase beta-1 (Homo sapiens) (UniProt P23443); test: Residual activity of S6K1 at 10 uM relative to control
# [16] = target: Mitogen-activated protein kinase 12 (Homo sapiens) (UniProt P53778); test: Residual activity of SAPK3/p38gamma relative to control
# [17] = target: T3, Ribosomal protein S6 kinase alpha-1; test: Residual activity of MAPKAPK1a at 10 uM relative to control
# Homo sapiens [18] = species: Homo sapiens; test: Inhibition of phosphorylase kinase at 10 uM relative to control
# [19] = target: Mitogen-activated protein kinase 13 (Homo sapiens) (UniProt O15264); test: Residual activity of SAPK4/p38delta at 10 uM relative to control
# [20] = target: cAMP-dependent protein kinase (PKA) (Homo sapiens) (UniProt P22694+P17612+P22612); test: Inhibition of PKA at 10 uM relative to control; values are per cent of control
# [21] = target: Serine/threonine-protein kinase Sgk1 (Homo sapiens) (UniProt O00141); test: Inhibition of SGK at 10 uM relative to control; values are per cent of control
# Sequence of Serine/threonine-protein kinase Sgk1 (Homo sapiens) (O00141 whole entry): as the sequence (O00141 whole entry) above
# [22] = target: Tyrosine-protein kinase Lck (Homo sapiens) (UniProt P06239); test: Inhibition of Lck at 10 uM relative to control; values are per cent of control
# [23] = target: T2, Dual specificity mitogen-activated protein kinase kinase 1; test: Inhibition of MKK1 at 10 uM relative to control; values are per cent of control
# [24] = target: 3-phosphoinositide-dependent protein kinase 1 (Homo sapiens) (UniProt O15530); test: Inhibition of PDK1 at 10 uM relative to control; values are per cent of control
# [25] = target: AMP-activated protein kinase (AMPK) alpha-1/beta-1/gamma-1 (Homo sapiens) (UniProt P54619+Q9Y478+Q13131); test: Inhibition of AMPK at 10 uM relative to control; values are per cent of control
# Homo sapiens [26] = species: Homo sapiens; test: Inhibition of PP2A at 10 uM relative to control; values are per cent of control
# [27] = target: Rho-associated protein kinase 2 (Homo sapiens) (UniProt O75116); test: Inhibition of ROCK2 at 10 uM relative to control; values are per cent of control
# [28] = target: EKC/KEOPS complex subunit BUD32 (Saccharomyces cerevisiae S288c) (UniProt P53323); test: Inhibition of PiD261 at 10 uM relative to control; values are per cent of control
# Sequence of EKC/KEOPS complex subunit BUD32 (Saccharomyces cerevisiae S288c) (P53323 whole entry, one chain of several): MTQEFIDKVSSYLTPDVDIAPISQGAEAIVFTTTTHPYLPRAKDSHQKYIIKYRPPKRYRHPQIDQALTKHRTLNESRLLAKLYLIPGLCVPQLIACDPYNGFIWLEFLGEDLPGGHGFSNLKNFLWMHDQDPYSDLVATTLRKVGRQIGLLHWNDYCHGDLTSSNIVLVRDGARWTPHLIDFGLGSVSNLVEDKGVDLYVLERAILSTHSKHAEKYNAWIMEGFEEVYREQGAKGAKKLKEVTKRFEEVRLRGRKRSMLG
# [29] = target: T1, Dual specificity tyrosine-phosphorylation-regulated kinase 1A; test: Inhibition of DYRK1A at 10 uM relative to control; values are per cent of control
# [30] = target: Glycogen synthase kinase-3 beta (Homo sapiens) (UniProt P49841); test: Inhibition of GSKbeta at 10 uM relative to control; values are per cent of control
# Sequence of Glycogen synthase kinase-3 beta (Homo sapiens) (P49841 whole entry, looked up): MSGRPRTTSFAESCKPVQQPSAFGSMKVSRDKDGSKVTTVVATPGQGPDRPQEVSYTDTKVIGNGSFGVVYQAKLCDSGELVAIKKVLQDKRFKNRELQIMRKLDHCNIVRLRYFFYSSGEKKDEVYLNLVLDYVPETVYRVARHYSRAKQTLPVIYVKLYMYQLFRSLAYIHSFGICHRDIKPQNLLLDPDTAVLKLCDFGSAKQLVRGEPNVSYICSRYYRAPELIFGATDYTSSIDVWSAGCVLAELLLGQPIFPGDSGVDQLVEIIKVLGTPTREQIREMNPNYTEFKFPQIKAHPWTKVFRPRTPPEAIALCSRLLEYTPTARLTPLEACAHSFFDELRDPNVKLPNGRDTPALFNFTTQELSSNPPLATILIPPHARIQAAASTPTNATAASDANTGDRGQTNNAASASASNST
# [31] = target: Serine/threonine-protein kinase Chk1 (Homo sapiens) (UniProt O14757); test: Inhibition of at CHK1 at 10 uM relative to control; values are per cent of control
# [32] = target: MAP kinase-activated protein kinase 2 (Homo sapiens) (UniProt P49137); test: Inhibition of MAPKAPK2 at 10 uM relative to control; values are per cent of control
# [33] = target: Protein kinase C alpha type (Homo sapiens) (UniProt P17252); test: Inhibition of PKCalpha at 10 uM relative to control; values are per cent of control
# [34] = target: RAC-alpha serine/threonine-protein kinase (Homo sapiens) (UniProt P31749); test: Inhibition of PKBalpha at 10 uM relative to control; values are per cent of control
# Sequence of RAC-alpha serine/threonine-protein kinase (Homo sapiens) (P31749 whole entry): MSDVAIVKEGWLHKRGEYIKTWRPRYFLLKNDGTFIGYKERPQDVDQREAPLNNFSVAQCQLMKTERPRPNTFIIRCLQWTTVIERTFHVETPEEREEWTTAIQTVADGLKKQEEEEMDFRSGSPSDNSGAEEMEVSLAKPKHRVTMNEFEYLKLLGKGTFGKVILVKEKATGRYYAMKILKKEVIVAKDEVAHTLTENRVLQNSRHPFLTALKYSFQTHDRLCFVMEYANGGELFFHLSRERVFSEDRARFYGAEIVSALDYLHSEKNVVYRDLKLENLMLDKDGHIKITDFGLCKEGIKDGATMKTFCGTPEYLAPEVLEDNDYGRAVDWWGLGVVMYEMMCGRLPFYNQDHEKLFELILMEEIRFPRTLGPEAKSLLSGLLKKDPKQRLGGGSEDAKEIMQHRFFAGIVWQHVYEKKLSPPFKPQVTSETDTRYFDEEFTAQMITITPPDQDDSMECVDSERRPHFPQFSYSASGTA
# [35] = target: Mitogen-activated protein kinase 1 (Homo sapiens) (UniProt P28482); test: Inhibition of MAPK2/ERK2 at 10 uM relative to control; values are per cent of control
# [36] = target: Mitogen-activated protein kinase 8 (Homo sapiens) (UniProt P45983); test: Inhibition of JNK/SAPK1c at 10 uM relative to control; values are per cent of control
# [37] = target: Mitogen-activated protein kinase 14 (Homo sapiens) (UniProt Q16539); test: Inhibition of SAPK2a/p38 at 10 uM relative to control; values are per cent of control
# Sequence of Mitogen-activated protein kinase 14 (Homo sapiens) (Q16539 whole entry): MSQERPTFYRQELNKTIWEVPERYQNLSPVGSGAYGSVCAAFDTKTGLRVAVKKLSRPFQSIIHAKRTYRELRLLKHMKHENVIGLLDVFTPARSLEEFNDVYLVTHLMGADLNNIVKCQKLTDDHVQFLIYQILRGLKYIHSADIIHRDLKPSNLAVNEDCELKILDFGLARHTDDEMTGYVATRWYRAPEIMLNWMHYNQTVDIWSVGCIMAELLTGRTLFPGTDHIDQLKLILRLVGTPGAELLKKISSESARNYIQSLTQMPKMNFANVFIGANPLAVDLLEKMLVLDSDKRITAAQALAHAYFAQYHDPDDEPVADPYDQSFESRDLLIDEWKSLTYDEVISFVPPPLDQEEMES
# [38] = target: Mitogen-activated protein kinase 11 (Homo sapiens) (UniProt Q15759); test: Inhibition of SAPK2b/p38--beta-2 at 10 uM relative to control; values are per cent of control
# Sequence of Mitogen-activated protein kinase 11 (Homo sapiens) (Q15759 whole entry): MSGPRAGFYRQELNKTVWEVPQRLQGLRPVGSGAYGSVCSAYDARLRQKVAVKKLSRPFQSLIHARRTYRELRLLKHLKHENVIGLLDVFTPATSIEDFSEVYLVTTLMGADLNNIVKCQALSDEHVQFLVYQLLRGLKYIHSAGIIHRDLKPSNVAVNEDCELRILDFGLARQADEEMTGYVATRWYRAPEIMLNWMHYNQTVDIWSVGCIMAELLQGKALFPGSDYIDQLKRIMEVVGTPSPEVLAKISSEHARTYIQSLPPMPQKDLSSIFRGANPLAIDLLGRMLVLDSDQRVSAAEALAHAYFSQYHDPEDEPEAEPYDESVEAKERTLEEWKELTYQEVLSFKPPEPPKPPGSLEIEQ
# [39] = target: Tyrosine-protein kinase CSK (Homo sapiens) (UniProt P41240); test: Inhibition of CSK at 10 uM relative to control
# Summary of the method: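 Kinase selectivity panel: activity of each kinase measured with inhibitor at 10 μM. Residual activity is expressed as a percentage of a control run without inhibitor. Assays were linear with respect to time and enzyme concentration. Lyn, c-Fgr and Syk were purified from rat spleen. Golgi CK came from rat lactating mammary gland.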
# Sequence of Casein kinase II (P67870 whole entry): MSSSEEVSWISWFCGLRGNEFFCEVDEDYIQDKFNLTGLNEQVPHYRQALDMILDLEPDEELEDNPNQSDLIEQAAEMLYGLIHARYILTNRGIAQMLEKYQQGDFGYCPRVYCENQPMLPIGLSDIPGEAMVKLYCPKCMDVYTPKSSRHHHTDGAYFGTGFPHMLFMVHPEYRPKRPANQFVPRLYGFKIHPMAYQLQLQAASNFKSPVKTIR
# Sequence of Casein kinase II (P68400 whole entry): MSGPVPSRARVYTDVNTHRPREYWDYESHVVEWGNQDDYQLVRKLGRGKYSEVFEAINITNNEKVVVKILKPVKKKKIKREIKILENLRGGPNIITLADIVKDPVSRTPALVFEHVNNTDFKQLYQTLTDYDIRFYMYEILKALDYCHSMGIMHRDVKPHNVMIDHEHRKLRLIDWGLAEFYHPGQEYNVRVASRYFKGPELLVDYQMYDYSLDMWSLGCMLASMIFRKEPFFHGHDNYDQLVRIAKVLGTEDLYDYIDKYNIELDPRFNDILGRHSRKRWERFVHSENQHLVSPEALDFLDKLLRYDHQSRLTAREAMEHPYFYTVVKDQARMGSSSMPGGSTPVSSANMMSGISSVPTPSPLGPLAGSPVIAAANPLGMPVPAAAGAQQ
# Sequence of Casein kinase II (P19784 whole entry): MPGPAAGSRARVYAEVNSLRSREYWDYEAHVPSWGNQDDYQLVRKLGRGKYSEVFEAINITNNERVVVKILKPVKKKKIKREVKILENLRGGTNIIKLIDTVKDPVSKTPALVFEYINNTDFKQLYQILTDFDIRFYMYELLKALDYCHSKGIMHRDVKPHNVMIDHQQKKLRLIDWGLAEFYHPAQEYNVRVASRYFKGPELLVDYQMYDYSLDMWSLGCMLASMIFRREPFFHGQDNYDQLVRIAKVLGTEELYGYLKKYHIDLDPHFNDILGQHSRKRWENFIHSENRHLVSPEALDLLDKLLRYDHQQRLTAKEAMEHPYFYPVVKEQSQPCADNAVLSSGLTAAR
smiles,measurement,setting,value
CC(C)Oc1nc2c(Br)c(Br)c(Br)c(Br)c2n1C,IC50,Casein kinase II,20400 nM
Cn1c(=O)[nH]c2c(Br)c(Br)c(Br)c(Br)c21,IC50,Casein kinase II,390 nM
same,Ki,Casein kinase II,200 nM
C=CCn1c(Br)nc2c(Br)c(Br)c(Br)c(Br)c21,IC50,Casein kinase II,880 nM
same,Ki,Casein kinase II,630 nM
O=[N+]([O-])c1ccc(CSc2nc3c(Br)c(Br)c(Br)c(Br)c3[nH]2)cc1,IC50,Casein kinase II,3480 nM
OCC(O)CSc1nc2c(Br)c(Br)c(Br)c(Br)c2[nH]1 (configuration not stated),IC50,Casein kinase II,150 nM
same,Ki,Casein kinase II,140 nM
CSc1nc2c(Br)c(Br)c(Br)c(Br)c2[nH]1,IC50,Casein kinase II,250 nM
same,Ki,Casein kinase II,70 nM
CN(C)c1nc2c(Br)c(Br)c(Br)c(Br)c2[nH]1,DC50,Jurkat [1],2700 nM
same,Activity,Jurkat [2],inactive
same,IC50,[3],120 nM
same,IC50,[4],10500 nM
same,IC50,[5],10300 nM
same,IC50,[6],3570 nM
same,IC50,[7],2380 nM
same,Activity,Jurkat [8],Active
same,Activity,Jurkat [9],Active
same,residual activity,[10],87%
same,residual activity,[11],91%
same,residual activity,[12],103%
same,residual activity,[13],73%
same,residual activity,[14],77%
same,residual activity,[15],65%
same,residual activity,[16],88%
same,residual activity,[17],52%
same,residual activity,Homo sapiens [18],41%
same,residual activity,[19],109%
same,residual activity,[20],80%
same,residual activity,[21],29%
same,residual activity,[22],104%
same,residual activity,[23],53%
same,residual activity,[24],112%
same,residual activity,[25],73%
same,residual activity,Homo sapiens [26],67%
same,residual activity,[27],69%
same,residual activity,[28],97%
same,residual activity,[29],2%
same,residual activity,[30],103%
same,residual activity,[31],81%
same,residual activity,[32],101%
same,residual activity,[33],95%
same,residual activity,[34],96%
same,residual activity,[35],77%
same,residual activity,[36],97%
same,residual activity,[37],85%
same,residual activity,[38],65%
Nc1nc2c(Br)c(Br)c(Br)c(Br)c2[nH]1,IC50,Casein kinase II,300 nM
same,Ki,Casein kinase II,90 nM
O=C(O)CSc1nc2c(Br)c(Br)c(Br)c(Br)c2[nH]1,IC50,Casein kinase II,250 nM
same,Ki,Casein kinase II,180 nM
CN(C)CCNc1nc2c(Br)c(Br)c(Br)c(Br)c2[nH]1,IC50,Casein kinase II,250 nM
same,Ki,Casein kinase II,160 nM
CC(O)CNc1nc2c(Br)c(Br)c(Br)c(Br)c2[nH]1 (configuration not stated),IC50,Casein kinase II,280 nM
same,Ki,Casein kinase II,140 nM
CN(C)c1nc2c(Br)c(Br)c(Br)c(Br)c2n1C,IC50,Casein kinase II,130 nM
same,Ki,Casein kinase II,200 nM
CC(C)Nc1nc2c(Br)c(Br)c(Br)c(Br)c2[nH]1,IC50,Casein kinase II,160 nM
same,Ki,Casein kinase II,60 nM
CC(C)Nc1nc2c(Br)c(Br)c(Br)c(Br)c2n1C,IC50,Casein kinase II,180 nM
same,Ki,Casein kinase II,190 nM
NC(=O)Cn1c(Br)nc2c(Br)c(Br)c(Br)c(Br)c21,IC50,Casein kinase II,1570 nM
same,Ki,Casein kinase II,1900 nM
CCOc1nc2c(Br)c(Br)c(Br)c(Br)c2n1C,IC50,Casein kinase II,> 40000 nM
O=c1[nH]c2c(Br)c(Br)c(Br)c(Br)c2[nH]1,IC50,Casein kinase II,360 nM
same,Ki,Casein kinase II,150 nM
CSc1nc2c(Br)c(Br)c(Br)c(Br)c2n1C,IC50,Casein kinase II,600 nM
same,Ki,Casein kinase II,360 nM
Brc1c(Br)c(Br)c2[nH]nnc2c1Br [TETRABROMOBENZOTRIAZOLE],DC50,Jurkat [1],17000 nM
same,inhibition,[39],101%
same,residual activity,[10],91%
same,residual activity,[11],99%
same,residual activity,[12],102%
same,residual activity,[13],111%
same,residual activity,[14],87%
same,residual activity,[15],89%
same,residual activity,[16],89%
same,residual activity,[17],90%
same,residual activity,Homo sapiens [18],49%
same,residual activity,[19],99%
same,residual activity,[20],90%
same,residual activity,[21],97%
same,residual activity,[23],94%
same,residual activity,[24],97%
same,residual activity,[25],96%
same,residual activity,Homo sapiens [26],117%
same,residual activity,[27],91%
same,residual activity,[29],22%
same,residual activity,[30],64%
same,residual activity,[31],101%
same,residual activity,[32],108%
same,residual activity,[33],102%
same,residual activity,[34],91%
same,residual activity,[35],111%
same,residual activity,[36],93%
same,residual activity,[37],107%
same,residual activity,[38],103%
CCOC(=O)CSc1nc2c(Br)c(Br)c(Br)c(Br)c2[nH]1,IC50,Casein kinase II,1550 nM
Cn1c(Br)nc2c(Br)c(Br)c(Br)c(Br)c21,IC50,Casein kinase II,430 nM
same,Ki,Casein kinase II,540 nM
CNc1nc2c(Br)c(Br)c(Br)c(Br)c2[nH]1,IC50,Casein kinase II,210 nM
same,Ki,Casein kinase II,90 nM
OCCNc1nc2c(Br)c(Br)c(Br)c(Br)c2[nH]1,IC50,Casein kinase II,270 nM
same,Ki,Casein kinase II,130 nM
Brc1nc2c(Br)c(Br)c(Br)c(Br)c2[nH]1,IC50,Casein kinase II,740 nM
same,Ki,Casein kinase II,230 nM
